According to ChEMBL document CHEMBL1124464, “Peripherally acting enkephalin analogues. 2. Polar tri- and tetrapeptides” (1989):

Assays:
Type in all cases: functional
Cavia porcellus = species on record: Cavia porcellus; test: Inhibition of electrically induced contractions on the guinea pig ileum; conditions: read-out: ED50 (the source's name)
Outline: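 Guinea pig ileum contractions evoked by coaxial stimulation at 0.1 Hz, 0.5-ms pulses, supramaximal voltage, recorded isometrically; dose-response curves built with 15-min washout between doses.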

Mus musculus [1] = test: Antinociceptive activity of subcutaneously administered compound in acetic acid (AA) induced writhing mice; conditions: sc
Outline: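 Male TFW mice, groups of five to six, given drug subcutaneously (10 mL kg-1), then ip acetic acid 0.6% at 25 mL kg-1. Writhes counted for 5 min beginning 15 min after acetic acid. ED50 = dose reducing writhes 50% versus vehicle, by linear regression.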

Mus musculus [2] = test: Antinociceptive activity of subcutaneously administered compound in phenyl-p-benzoquinone induced writhing mice
Outline: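 Groups of five to six female CD1 mice given drug subcutaneously (10 mL kg-1) 30 min before ip phenyl-p-benzoquinone 2.5 mg kg-1. Writhes (abdominal constrictions/hind-limb extensions) counted over 2.5 min from 10 min post-PBQ. ED50, the dose giving 50% fewer writhes than vehicle, from linear regression.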

Mus musculus [3] = species on record: Mus musculus; test: Dose ratio in the presence and absence of the peripheral opioid antagonist in N-methyl-nalorphine in AA writhing mice
Outline: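 Acetic acid (0.6%, ip) writhing in male TFW mice; N-methylnalorphine 11.5 mg kg-1 ip 20 min before subcutaneous agonist. Writhes counted 5 min from 15 min post-irritant. Dose ratio taken as the shift between parallel regression lines with and without antagonist.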

Mus musculus [4] = test: Antinociceptive activity of perorally administered compound (20 mg) in phenyl-p-benzoquinone induced writhing mice
Outline: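 Female CD1 mice (Charles River), groups of five to six, dosed orally by blunt intragastric needle (10 mL kg-1) 30 min before ip PBQ at 2.5 mg kg-1. Abdominal constrictions/hind-limb extensions were counted over 2.5 min starting 10 min after PBQ. ED50 is the dose halving writhes versus vehicle, estimated by linear regression.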

Mus musculus [5] = test: Antinociceptive activity in the hot plate test (central activity) in rodents, when compound administered subcutaneously at 50 mg
Outline: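 Male CFLP mice (Hacking and Churchill), groups of five to six, dosed sc at 10 mL kg-1 and placed on a copper surface held at 55 °C. Signs of discomfort (paw licking/shaking, jumping) were scored, with a 30-s cut-off. ED50 is the dose doubling response latency versus vehicle, estimated by parallel-line probit analysis.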

Mus musculus [6] = test: Antinociceptive activity of perorally administered compound in phenyl-p-benzoquinone induced writhing mice; conditions: po
Outline: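 Female CD1 mice, groups of five to six, dosed orally by blunt intragastric needle (10 mL kg-1) 30 min before ip phenyl-p-benzoquinone 2.5 mg kg-1. Abdominal constrictions/hind-limb extensions counted over 2.5 min starting 10 min after PBQ. ED50 = dose halving writhes versus vehicle, by linear regression.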

Mus musculus [7] = test: Antinociceptive activity in the hot plate test (central activity) in rodents, when compound administered subcutaneously; conditions: sc
Outline: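 Male CFLP mice, groups of five to six, placed on a copper surface held at 55 °C; latency to paw licking/shaking or jumping recorded, 30-s cut-off. Drug given subcutaneously at 10 mL kg-1. ED50 = dose doubling response latency versus vehicle, by parallel-line probit analysis.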

[8] = Mus musculus, sc, read-out: ED50

SMILES | EC50 (Cavia porcellus) | ED50 (Mus musculus [1]) | ED50 (Mus musculus [2]; [8]) | Ratio (Mus musculus [3]) | ED50 (Mus musculus [2]) | Inhibition (Mus musculus [4]) | Inhibition (Mus musculus [5]) | ED50 (Mus musculus [6]) | ED50 (Mus musculus [7])
CC(=O)O.CCN(Cc1ccc([N+](=O)[O-])cc1)C(=O)CNC(=O)[C@@H](CCCN=C(N)N)NC(=O)[C@H](Cc1ccc(O)cc1)N=C(N)N | 470 nM | 0.9 mg/kg | 7.8 mg/kg | 4.6 |  |  |  |  | 
CC(=O)O.CCN(Cc1ccc(F)cc1)C(=O)CNC(=O)[C@@H](CCCN=C(N)N)NC(=O)[C@H](Cc1ccc(O)cc1)N=C(N)N | 46 nM | 0.32 mg/kg |  | 6.4 | 1.7 mg/kg | 12% | 0% |  | 
CC(=O)O.CCN(CCc1ccco1)C(=O)CNC(=O)[C@@H](CCCN=C(N)N)NC(=O)[C@H](Cc1ccc(O)cc1)N=C(N)N | 10.9 nM |  | 0.32 mg/kg |  |  | 10% |  |  | 
CCN(Cc1c(F)c(F)c(F)c(F)c1F)C(=O)CNC(=O)[C@@H](CCCN=C(N)N)NC(=O)[C@@H](N)Cc1ccc(O)cc1 | 820 nM |  |  |  |  |  |  |  | 
CC(=O)O.CCN(CCc1ccc(C#N)cc1)C(=O)CNC(=O)[C@@H](CCCN=C(N)N)NC(=O)[C@@H](N)Cc1ccc(O)cc1 | 1800 nM | 2.2 mg/kg |  | 1.4 |  |  |  |  | 
CC(=O)O.CCN(C(=O)CNC(=O)[C@@H](CCCN=C(N)N)NC(=O)[C@H](Cc1ccc(O)cc1)N=C(N)N)[C@@H](Cc1ccc([N+](=O)[O-])cc1)C(N)=O | 3.9 nM | 0.009 mg/kg | 0.005 mg/kg | 5.1 |  |  |  | 1.9 mg/kg | 0.34 mg/kg
CC(=O)O.CCN(Cc1ccccc1F)C(=O)CNC(=O)[C@@H](CCCN=C(N)N)NC(=O)[C@@H](N)Cc1ccc(O)cc1 | 325 nM | 1.1 mg/kg | 31.1 mg/kg | 8 |  |  | 0% |  | 
CC(=O)O.CCN(Cc1ccccc1F)C(=O)CNC(=O)[C@@H](CCCN=C(N)N)NC(=O)[C@H](Cc1ccc(O)cc1)N=C(N)N | 20.6 nM | 0.81 mg/kg | 0.43 mg/kg | 7.8 |  | 16% |  |  | 14.6 mg/kg
CC(=O)O.CCN(CCc1ccc([N+](=O)[O-])s1)C(=O)CNC(=O)[C@@H](CCCN=C(N)N)NC(=O)[C@H](Cc1ccc(O)cc1)N=C(N)N | 25.2 nM |  | 2 mg/kg |  |  | 7% |  |  | 
CC(=O)O.CCN(CCc1ccc(Cl)c(Cl)c1)C(=O)CNC(=O)[C@@H](CCCN=C(N)N)NC(=O)[C@H](Cc1ccc(O)cc1)N=C(N)N | < 100 nM | 0.62 mg/kg | 0.2 mg/kg | 1 |  | 14% | 0% |  | 
CC(=O)O.CCN(CCc1ccc([N+](=O)[O-])cc1)C(=O)CNC(=O)[C@@H](CCCN=C(N)N)NC(=O)[C@H](Cc1ccc(O)cc1)N=C(N)N | 30.4 nM | 0.15 mg/kg | 0.24 mg/kg | 9.6 |  |  |  | 10 mg/kg | 19.2 mg/kg
CC(=O)O.CCN(CCc1ccc(F)cc1)C(=O)CNC(=O)[C@@H](CCCN=C(N)N)NC(=O)[C@@H](N)Cc1ccc(O)cc1 | 20.5 nM | 0.14 mg/kg | 1.6 mg/kg | 4.5 |  |  |  | 30.8 mg/kg | 12.3 mg/kg
NC(N)=NCCC[C@@H](NC(=O)[C@@H](N)Cc1ccc(O)cc1)C(=O)NCCSCCc1ccc([N+](=O)[O-])cc1 | 42000 nM |  |  |  |  |  |  |  | 
CC(=O)O.CCN(CCc1ccc([N+](=O)[O-])cc1)C(=O)CNC(=O)[C@@H](CCSC)NC(=O)[C@@H](N)Cc1ccc(O)cc1 | 41 nM | 0.87 mg/kg |  | 1.1 |  |  |  |  | 
CC(=O)O.CCN(C(=O)CNC(=O)[C@@H](CCCN=C(N)N)NC(=O)[C@@H](N)Cc1ccc(O)cc1)[C@@H](Cc1ccc(Cl)cc1)C(N)=O | 0.64 nM | 0.03 mg/kg |  | 1.3 |  |  |  |  | 
CC(=O)O.CCN(C(=O)CNC(=O)[C@@H](CCCN=C(N)N)NC(=O)[C@@H](N)Cc1ccc(O)cc1)[C@@H](Cc1ccc([N+](=O)[O-])cc1)C(N)=O | 5.2 nM | 0.05 mg/kg | 0.06 mg/kg | 3.4 |  |  |  | 13.9 mg/kg | 0.54 mg/kg
CCN(CCc1ccccn1)C(=O)CNC(=O)[C@@H](CCCN=C(N)N)NC(=O)[C@@H](N)Cc1ccc(O)cc1 | 510 nM |  |  |  |  |  |  |  | 

SMILES | EC50 (Cavia porcellus) | ED50 (Mus musculus [1]) | ED50 (Mus musculus [2]; [8]) | Ratio (Mus musculus [3]) | ED50 (Mus musculus [2]) | Inhibition (Mus musculus [4]) | Inhibition (Mus musculus [5]) | ED50 (Mus musculus [6]) | ED50 (Mus musculus [7])
CC(=O)O.CCN(CCc1ccccc1[N+](=O)[O-])C(=O)CNC(=O)[C@@H](CCCN=C(N)N)NC(=O)[C@H](Cc1ccc(O)cc1)N=C(N)N | 1.2 nM | 0.03 mg/kg | 1.1 mg/kg | 8.6 |  |  |  | 76.1 mg/kg | 52.9 mg/kg
CC(=O)O.CCN(C(=O)CNC(=O)[C@@H](CCCN=C(N)N)NC(=O)[C@@H](N)Cc1ccc(O)cc1)[C@@H](Cc1cccc(F)c1)C(N)=O | 25 nM | 0.04 mg/kg | 0.08 mg/kg | 2.2 |  |  |  |  | 1.7 mg/kg
CC(=O)O.CCN(CCc1cccc2ccccc12)C(=O)CNC(=O)[C@@H](CCCN=C(N)N)NC(=O)[C@@H](N)Cc1ccc(O)cc1 | 75.9 nM |  | 1.4 mg/kg |  |  | 31% | 0% |  | 
CC(=O)O.CCN(C(=O)CNC(=O)[C@@H](CCCN=C(N)N)NC(=O)[C@H](Cc1ccc(O)cc1)N=C(N)N)[C@@H](Cc1ccc(F)cc1)C(N)=O | 0.09 nM | 0.002 mg/kg | 0.04 mg/kg | 6.5 |  |  |  | 25.6 mg/kg | 0.9 mg/kg
CC(=O)O.CCN(Cc1ccc(-c2ccccc2)cc1)C(=O)CNC(=O)[C@@H](CCCN=C(N)N)NC(=O)[C@H](Cc1ccc(O)cc1)N=C(N)N | 324 nM |  | 2.3 mg/kg |  |  | 0% |  |  | 
CC(=O)O.CCN(CCc1cccc2ccccc12)C(=O)CNC(=O)[C@@H](CCCN=C(N)N)NC(=O)[C@H](Cc1ccc(O)cc1)N=C(N)N | 30 nM |  | 1.4 mg/kg |  |  | 0% | 0% |  | 
CCN(CCc1sccc1[N+](=O)[O-])C(=O)CNC(=O)[C@@H](CCCN=C(N)N)NC(=O)[C@@H](N)Cc1ccc(O)cc1 | 146 nM |  |  |  |  |  |  |  | 
CC(=O)O.CCN(CCc1ccc([N+](=O)[O-])s1)C(=O)CNC(=O)[C@@H](CCCN=C(N)N)NC(=O)[C@@H](N)Cc1ccc(O)cc1 | 217 nM | 1.7 mg/kg |  | 6.2 |  |  |  |  | 
CC(=O)O.CCN(C(=O)CNC(=O)[C@@H](CCCN=C(N)N)NC(=O)[C@@H](N)Cc1ccc(O)cc1)[C@@H](Cc1ccc(C(F)(F)F)cc1)C(N)=O | 6.25 nM | 0.13 mg/kg |  | 2.9 |  |  |  |  | 16.9 mg/kg
CC(=O)O.CCN(C(=O)CNC(=O)[C@@H](CCSC)NC(=O)[C@@H](N)Cc1ccc(O)cc1)[C@@H](Cc1ccc([N+](=O)[O-])cc1)C(N)=O | 1.2 nM | 0.0015 mg/kg |  | 0.8 |  |  |  |  | 
CC(=O)O.CCN(CCc1ccc(F)cc1)C(=O)CNC(=O)[C@@H](CCCN=C(N)N)NC(=O)[C@H](Cc1ccc(O)cc1)N=C(N)N | 6.8 nM | 0.02 mg/kg | 0.08 mg/kg | 2.4 |  |  |  | 5.3 mg/kg | 20 mg/kg
CC(=O)O.CCN(C(=O)CNC(=O)[C@@H](CCCN=C(N)N)NC(=O)[C@@H](N)Cc1ccc(O)cc1)[C@@H](Cc1ccc(Cl)c(Cl)c1)C(N)=O | 0.79 nM | 0.008 mg/kg | 1.79 mg/kg | 9.7 |  |  |  | 29.2 mg/kg | 38.2 mg/kg
CC(=O)O.CN(C(=O)CNC(=O)[C@@H](CCCN=C(N)N)NC(=O)[C@@H](N)Cc1ccc(O)cc1)[C@@H](Cc1ccc([N+](=O)[O-])cc1)C(N)=O | 36.5 nM | 0.25 mg/kg |  | 2.5 |  |  |  |  | 
CC(=O)O.CCN(C(=O)CNC(=O)[C@@H](CCCN=C(N)N)NC(=O)[C@@H](N)Cc1ccc(O)cc1)[C@@H](Cc1ccccc1F)C(N)=O | 0.39 nM | 0.0009 mg/kg | 0.15 mg/kg | 3.9 |  |  |  | 5.9 mg/kg | 1.95 mg/kg
CC(=O)O.CCN(CCc1cccs1)C(=O)CNC(=O)[C@@H](CCCN=C(N)N)NC(=O)[C@H](Cc1ccc(O)cc1)N=C(N)N | 9.3 nM |  | 0.44 mg/kg |  |  | 15% |  |  | 22.9 mg/kg
CC(=O)O.CCN(C(=O)CNC(=O)[C@@H](CCCN=C(N)N)NC(=O)[C@@H](N)Cc1ccc(O)cc1)[C@@H](Cc1ccc(F)cc1)C(N)=O | 2.2 nM | 0.0006 mg/kg | 0.13 mg/kg | 2.3 |  |  |  | 7.9 mg/kg | 1.6 mg/kg
